# From PubChem
# Compounds with a hit are over-represented: about 11% of the library has one in this group of screens.
# M1 agonist – activates the M1 muscarinic receptor. B-score at 10 µM. 64,000 tested, 3% active. CHO-M1 cells, Fluo-4 calcium fluorescence, agonist mode; hits give high values. AID 626;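 active means fluorescence rise, raw or as B-score row- and column-corrected plate score, outside the 99.7% band of its plate's samples, either direction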
# D1 allo mod – allosteric modulators of human D1 dopamine receptor; P21728; HEK293 D1, CRE-luciferase, dopamine EC30 potentiation; actives deviate in either direction; B-score at 10 µM; 58,000 tested, 5.9% active;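 active means luminescence count or its row- and column-corrected plate score outside the 99.7% band of the plate's sample wells, on either side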
# SF1 activator – SF-1 (human) activation; Q13285; CHO-K1 Gal4-SF-1 LBD luciferase reporter; % increase over DMSO SF-1-specific signal; activation, % at 10 µM; 65,000 tested, 1.9% active; AID 522;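 active means activation above the mean activation of all tested compounds plus 3 SD, cut at about 50% in these data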
#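 Material: Transient Gal4-SF-1 LBD reporter, CHO-K1 | Input: 4,000 cells/well | Dosing: One dose, 10 µM compound, 1% DMSO | Incubation: 20 h compound treatment, 37 °C | Detection: SteadyLite luciferase luminescence | Evaluation: Percent activation relative to DMSO median and mock-transfected background | Benchmarks: DMSO-treated SF-1-transfected cells as negative, DMSO-treated mock-transfected cells lacking SF-1 as background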
# RORa activator – RORA (human) activation; 65,000 tested, 1.5% active; AID 560; P35398; activation, % at 10 µM; CHO-K1 Gal4-RORA LBD luciferase reporter, luminescence; percent increase over mock-subtracted basal signal;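 active means activation above the mean of all tested compounds plus 3 SD, cut at about 49% in these data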
# mHtt clearance – compounds clearing mutant huntingtin protein. HeLa Exon1htt(103Q)mCFP, aggregate imaging; zero = plate's median compound well. inhibition, % at 1.5 µM. 47,000 tested, 0.42% active. AID 853;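 active means inhibition of aggregate fluorescence above about 70%, also judged a hit by eye on the cell image, limit read from the data, passing the limit was not always enough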;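 further: cells exposed to compound for three days before fixation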
# M1 antag – blocks the rat M1 muscarinic receptor response to acetylcholine; P08482; CHO-M1 cells, Fluo-4 calcium, ACh EC80 antagonist mode; hits give low values; B-score at 10 µM; 64,000 tested, 3.4% active;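 active means calcium fluorescence response, raw or row-and-column corrected B-score, differing from the plate sample mean either way at a set confidence level, mostly lower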
# Target sequence (P08482 whole entry, looked up): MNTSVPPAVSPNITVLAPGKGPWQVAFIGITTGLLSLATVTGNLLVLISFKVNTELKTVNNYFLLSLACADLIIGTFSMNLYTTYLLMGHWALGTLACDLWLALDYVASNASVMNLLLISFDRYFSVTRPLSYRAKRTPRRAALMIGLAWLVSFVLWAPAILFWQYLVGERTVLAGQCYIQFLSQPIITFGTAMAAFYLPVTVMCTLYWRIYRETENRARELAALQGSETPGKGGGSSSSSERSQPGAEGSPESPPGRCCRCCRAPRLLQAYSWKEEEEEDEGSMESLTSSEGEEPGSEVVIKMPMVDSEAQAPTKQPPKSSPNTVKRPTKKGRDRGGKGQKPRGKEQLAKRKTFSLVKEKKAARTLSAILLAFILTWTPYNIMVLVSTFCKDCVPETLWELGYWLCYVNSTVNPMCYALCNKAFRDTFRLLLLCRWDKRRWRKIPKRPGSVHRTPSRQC
# D1 PAM confirm – D1 receptor (human) allosteric modulation, confirmed. shares compounds with D1 allo mod. HEK293 D1 CRE-luciferase, dopamine EC30 potentiation; hits give high values. luminescence at 10 µM. 2,200 tested, 88% active. AID 642;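 active means luminescence in either of two replicates above the same-plate mean plus 3 SD of the low-dose dopamine control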
# D1 no dopamine – secondary test of D1 modulators: activity without dopamine | shares compounds with D1 allo mod | HEK293 D1 CRE-luciferase, luminescence, no dopamine; hits give high values | luminescence at 10 µM | 1,900 tested, 0.8% active; in the data active means luminescence above about 3900
# Isoprot counter – isoproterenol response counter-screen activity for D1 modulators | shares compounds with D1 allo mod | HEK293 D1 CRE-luciferase, isoproterenol EC30 counter-screen | calls only at 10 µM | 2,200 tested, 63% active;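 active means luminescence in either replicate above plate mean of wells with a partly effective reference agonist dose plus 3 SD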;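 further: isoproterenol raises cAMP through native beta-adrenoceptor Gs so signal bypasses D1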
# A number is an active result; – = inactive; · = no result shown; + = active, no number.
SMILES,M1 agonist,D1 allo mod,SF1 activator,RORa activator,mHtt clearance,M1 antag,D1 PAM confirm,D1 no dopamine,Isoprot counter
CCNc1nc(NCC)nc(OCCOC(=O)c2ccccc2)n1,–,6.9,–,–,·,–,16012,–,+
CCC1(C)Cc2c(c(=O)n(-c3ccccc3)c3ncnc(N)c23)CO1 (stereo unspecified),–,5.5,–,–,–,–,10848,·,–
c1ccc(Oc2nc(Oc3ccccc3)nc(N3CCOCC3)n2)cc1,–,3.75,–,–,–,–,6884,·,+
CCc1ccc(N(C(=O)c2ccco2)C(C(=O)NC2CCCC2)c2ccco2)cc1 (stereo unspecified),·,·,·,·,–,·,·,·,·
Cc1ccc(Oc2ccc(S(=O)(=O)N3CCOCC3)cc2C(N)=O)c(-n2nc3ccccc3n2)c1,–,–,–,–,–,–,·,·,·
CCCOn1c(OCC(C)C)nc2ccccc2c1=O,–,4.46,–,–,–,–,12220,–,+
COc1ccc(CSc2n[nH]c(C)n2)cc1Br,–,6.5,·,·,·,–,10580,·,+
CC(C)CCSc1nc(N)c(C#N)cc1C#N,–,7.71,–,–,–,–,14056,–,+
O=C1OC(N2CCN(c3ccccn3)CC2)c2ccccc21 (stereo unspecified),–,–,–,–,·,–,·,·,·
COc1cccc(C2=NOC(C(=O)Nc3cccc(C(C)=O)c3)C2)c1OC (stereo unspecified),–,3.6,–,–,·,–,–,–,–
COc1cccc(Nc2nc(N)nc(C(F)(F)F)n2)c1,–,11,–,–,·,–,14320,–,+
Cc1cc(CN2C(=O)c3ccccc3C2=O)no1,–,–,–,–,·,–,·,·,·
COc1ccc(CCN2CC(C#N)=C3c4cc(OC)c(OC)cc4CCN3C2)cc1OC,–,4.99,–,–,–,–,14004,–,+
Cc1ccc(-c2cc(-c3ccc(C)o3)nc(N)c2C#N)cc1,–,7.29,–,–,–,–,8668,–,–
Cc1cc(C)nc(N2CCN(c3ncnc4c3cnn4Cc3ccc(Cl)cc3Cl)CC2)n1,–,–,–,–,·,–,·,·,·
COc1cccc(-n2c(C)c(C(C)=O)c(C(C)=O)c2C)c1,–,–,–,–,–,–,·,·,·
COc1cccc2cc(C(=O)C3=C(O)C(=O)N(CCCN4CCOCC4)C3c3ccncc3)oc12 (stereo unspecified),–,–,–,–,–,–,·,·,·
CCOC(=O)CSc1nnc(CSc2nc3sc4c(c3c(=O)[nH]2)CCC4)n1C,–,2.6,–,–,·,–,–,–,–
CCC(C)Nc1nc(OC)nc(N(C)C#N)n1 (stereo unspecified),–,6.9,–,–,–,–,12160,–,–
Cn1c(=O)c2c(nc(Sc3n[nH]c(N)n3)n2Cc2ccccc2Cl)n(C)c1=O,–,–,–,–,–,–,·,·,·
OCCNc1nc(N2CCN(Cc3ccccc3)CC2)nc2ccccc12,–,–,–,–,–,–,·,·,·
CC1CCN(C(=O)Cn2c(=O)n(Cc3ccc4c(c3)OCO4)c(=O)c3ccccc32)CC1,·,·,–,–,–,·,·,·,·
O=C(CCN1CCCCC1)c1ccc2c(c1)OCCO2,–,–,–,–,·,–,·,·,·
COc1nc(N(C#N)CC(N)=O)nc(N2CCCC2)n1,–,8.4,–,–,–,–,20228,–,+
O=C1NC2CCCCC2NC1CC(=O)N1CCN(c2ccccc2)CC1 (stereo unspecified),–,–,–,–,–,–,·,·,·
CCOc1cccc(-c2nnc3n2N=C(c2cc(OC)ccc2OC)CS3)c1,–,17,–,61,·,–,13520,·,+
Cc1ccc(-c2nc3ncccn3c2NC(=O)C2CC2)cc1,–,2.8,–,–,·,–,8360,–,–
